Measured values from ChEMBL document CHEMBL1140548, “Synthesis, antibacterial activity, and quantitative structure-activity relationships of new (Z)-2-(nitroimidazolylmethylene)-3(2H)-benzofuranone derivatives” (2007).
In brackets after ≈: the same amount, converted by molar mass.

Columns and labels:
Assay type in all cases: functional
[1] = test system: Bacillus subtilis; assay: Antimicrobial activity against Bacillus subtilis ATCC 6633 in presence of 0.1% butylated hydroxytoluene
[2] = test system: Staphylococcus aureus; assay: Antimicrobial activity against methicillin-resistant Staphylococcus aureus isolate in presence of 0.1% butylated hydroxytoluene
In short: (§1)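 In vitro conventional agar-dilution assay against a panel of Gram-positive and Gram-negative bacteria. Read-out is the minimal inhibitory concentration (MIC), with amoxicillin as the reference drug.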

[3] = test system: Staphylococcus aureus; assay: Antimicrobial activity against Staphylococcus aureus ATCC 6538p in presence of 0.1% butylated hydroxytoluene; in short: as §1
[4] = test system: Staphylococcus epidermidis; assay: Antimicrobial activity against Staphylococcus epidermidis ATCC 12228 in presence of 0.1% butylated hydroxytoluene
[5] = test system: Klebsiella pneumoniae; assay: Antimicrobial activity against Klebsiella pneumoniae ATCC 10031 in presence of 0.1% butylated hydroxytoluene
[6] = test system: Staphylococcus aureus; assay: Antimicrobial activity against methicillin-resistant Staphylococcus aureus isolate; in short: as §1
[7] = test system: Klebsiella pneumoniae; assay: Antimicrobial activity against Klebsiella pneumoniae ATCC 10031
In short: (§2)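 Agar-dilution assay run in vitro on a panel of Gram-positive and Gram-negative bacteria, with amoxicillin as the reference drug. The MIC was taken as the minimal inhibitory concentration.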

[8] = test system: Staphylococcus epidermidis; assay: Antimicrobial activity against Staphylococcus epidermidis ATCC 12228; in short: as §2
[9] = test system: Bacillus subtilis; assay: Antimicrobial activity against Bacillus subtilis ATCC 6633; in short: as §2
[10] = test system: Staphylococcus aureus; assay: Antimicrobial activity against Staphylococcus aureus ATCC 6538p; in short: as §2

| Compound | MIC [1] [µg/mL] | MIC [2] [µg/mL] | MIC [3] [µg/mL] | MIC [4] [µg/mL] | MIC [5] [µg/mL] | MIC [6] [µg/mL] | MIC [7] [µg/mL] | MIC [8] [µg/mL] | MIC [9] [µg/mL] | MIC [10] [µg/mL] |
| --- | --- | --- | --- | --- | --- | --- | --- | --- | --- | --- |
| Cn1c([N+](=O)[O-])cnc1/C=C1\Oc2cc(O)ccc2C1=O | 6.25 | 12.5 | 12.5 | 6.25 | 3.12 |  |  |  |  |  |
| COc1ccc2c(c1OC)O/C(=C\c1ncc([N+](=O)[O-])n1C)C2=O |  |  |  |  |  | 0.78 (≈ 2.35 µM) | 0.2 (≈ 0.604 µM) | 0.39 (≈ 1.18 µM) | 0.39 (≈ 1.18 µM) | 0.78 (≈ 2.35 µM) |
| Cn1cnc([N+](=O)[O-])c1/C=C1\Oc2ccc(I)cc2C1=O |  |  |  |  |  | > 100 | > 100 | > 100 | > 100 | > 100 |
| Cn1c([N+](=O)[O-])cnc1/C=C1\Oc2c(Cl)cccc2C1=O |  |  |  |  |  | 3.12 (≈ 10.2 µM) | 1.56 (≈ 5.1 µM) | 3.12 (≈ 10.2 µM) | 3.12 (≈ 10.2 µM) | 3.12 (≈ 10.2 µM) |
| Cn1c([N+](=O)[O-])cnc1/C=C1\Cc2ccccc2C1=O |  |  |  |  |  | > 100 | 0.2 (≈ 0.743 µM) | > 100 | > 100 | > 100 |
| Cn1c([N+](=O)[O-])cnc1C=C1C(=O)c2ccccc2C1=O |  |  |  |  |  | 100 (≈ 353 µM) | > 100 | 50 (≈ 177 µM) | 50 (≈ 177 µM) | 100 (≈ 353 µM) |
| Cc1ccc2c(c1)O/C(=C\c1c([N+](=O)[O-])ncn1C)C2=O |  |  |  |  |  | > 100 | > 100 | > 100 | > 100 | > 100 |
| COc1ccc2c(c1)C(=O)/C(=C/c1ncc([N+](=O)[O-])n1C)O2 |  |  |  |  |  | 3.12 (≈ 10.4 µM) | 0.39 (≈ 1.29 µM) | 3.12 (≈ 10.4 µM) | 0.78 (≈ 2.59 µM) | 3.12 (≈ 10.4 µM) |
| COc1ccc2c(c1)C(=O)/C(=C/c1c([N+](=O)[O-])ncn1C)O2 |  |  |  |  |  | > 100 | 6.25 (≈ 20.7 µM) | > 100 | > 100 | > 100 |
| Cn1cnc([N+](=O)[O-])c1/C=C1\Oc2cc(Cl)ccc2C1=O |  |  |  |  |  | > 100 | > 100 | > 100 | > 100 | > 100 |
| Cn1cnc([N+](=O)[O-])c1/C=C1\Oc2ccc(Br)cc2C1=O |  |  |  |  |  | > 100 | > 100 | > 100 | > 100 | > 100 |
| Cn1cnc([N+](=O)[O-])c1/C=C1\Oc2c(Cl)cccc2C1=O |  |  |  |  |  | > 100 | > 100 | > 100 | > 100 | > 100 |
| Cn1cnc([N+](=O)[O-])c1/C=C1\Oc2ccccc2C1=O |  |  |  |  |  | > 100 | > 100 | > 100 | > 100 | > 100 |
| Cc1cccc2c1O/C(=C\c1ncc([N+](=O)[O-])n1C)C2=O |  |  |  |  |  | 3.12 (≈ 11 µM) | 0.39 (≈ 1.37 µM) | 1.56 (≈ 5.47 µM) | 1.56 (≈ 5.47 µM) | 3.12 (≈ 11 µM) |
| CC1(C)S[C@@H]2[C@H](NC(=O)[C@H](N)c3ccc(O)cc3)C(=O)N2[C@H]1C(=O)O [AMOXICILLIN] |  |  |  |  |  | 12.5 (≈ 34.2 µM) | > 100 | 0.195 (≈ 0.534 µM) | 12.5 (≈ 34.2 µM) | 0.195 (≈ 0.534 µM) |
| Cn1c([N+](=O)[O-])cnc1/C=C1\Oc2ccccc2C1=O |  |  |  |  |  | 6.25 (≈ 23 µM) | 0.39 (≈ 1.44 µM) | 3.12 (≈ 11.5 µM) | 0.78 (≈ 2.88 µM) | 3.12 (≈ 11.5 µM) |

| Compound | MIC [1] [µg/mL] | MIC [2] [µg/mL] | MIC [3] [µg/mL] | MIC [4] [µg/mL] | MIC [5] [µg/mL] | MIC [6] [µg/mL] | MIC [7] [µg/mL] | MIC [8] [µg/mL] | MIC [9] [µg/mL] | MIC [10] [µg/mL] |
| --- | --- | --- | --- | --- | --- | --- | --- | --- | --- | --- |
| Cn1cnc([N+](=O)[O-])c1/C=C1\Oc2ccc(Cl)cc2C1=O |  |  |  |  |  | > 100 | > 100 | > 100 | > 100 | > 100 |
| Cc1ccc2c(c1)O/C(=C\c1ncc([N+](=O)[O-])n1C)C2=O |  |  |  |  |  | 1.56 (≈ 5.47 µM) | 0.39 (≈ 1.37 µM) | 1.56 (≈ 5.47 µM) | 0.78 (≈ 2.73 µM) | 3.12 (≈ 11 µM) |
| Cn1c([N+](=O)[O-])cnc1/C=C1\Oc2ccc([N+](=O)[O-])cc2C1=O |  |  |  |  |  | 12.5 (≈ 39.5 µM) | 6.25 (≈ 19.8 µM) | 6.25 (≈ 19.8 µM) | 12.5 (≈ 39.5 µM) | 12.5 (≈ 39.5 µM) |
| COc1cccc2c1O/C(=C\c1c([N+](=O)[O-])ncn1C)C2=O |  |  |  |  |  | > 100 | > 100 | > 100 | > 100 | > 100 |
| Cn1c([N+](=O)[O-])cnc1/C=C1\Oc2cc(O)cc(O)c2C1=O | 50 | > 100 | > 100 | 50 | > 100 |  |  |  |  |  |
| Cn1cnc([N+](=O)[O-])c1/C=C1\Oc2ccc([N+](=O)[O-])cc2C1=O |  |  |  |  |  | > 100 | > 100 | > 100 | > 100 | > 100 |
| Cn1c([N+](=O)[O-])cnc1/C=C1\Oc2ccc(I)cc2C1=O |  |  |  |  |  | > 100 | 50 (≈ 126 µM) | > 100 | > 100 | > 100 |
| Cn1c([N+](=O)[O-])cnc1/C=C1\Oc2ccc(Br)cc2C1=O |  |  |  |  |  | > 100 | 3.12 (≈ 8.93 µM) | > 100 | > 100 | > 100 |
| COc1ccc2c(c1)O/C(=C\c1c([N+](=O)[O-])ncn1C)C2=O |  |  |  |  |  | > 100 | > 100 | > 100 | > 100 | > 100 |
| Cc1ccc2c(c1)C(=O)/C(=C/c1c([N+](=O)[O-])ncn1C)O2 |  |  |  |  |  | > 100 | > 100 | > 100 | > 100 | > 100 |
| Cn1c([N+](=O)[O-])cnc1/C=C1\Oc2cc(Cl)ccc2C1=O |  |  |  |  |  | > 100 | 0.78 (≈ 2.55 µM) | > 100 | 1.56 (≈ 5.1 µM) | > 100 |
| COc1cccc2c1O/C(=C\c1ncc([N+](=O)[O-])n1C)C2=O |  |  |  |  |  | 0.78 (≈ 2.59 µM) | 0.78 (≈ 2.59 µM) | 0.78 (≈ 2.59 µM) | 0.78 (≈ 2.59 µM) | 0.78 (≈ 2.59 µM) |
| Cc1ccc2c(c1)C(=O)/C(=C/c1ncc([N+](=O)[O-])n1C)O2 |  |  |  |  |  | 3.12 (≈ 11 µM) | 0.39 (≈ 1.37 µM) | 3.12 (≈ 11 µM) | 1.56 (≈ 5.47 µM) | 3.12 (≈ 11 µM) |
| COc1ccc2c(c1)O/C(=C\c1ncc([N+](=O)[O-])n1C)C2=O |  |  |  |  |  | 1.56 (≈ 5.18 µM) | 0.39 (≈ 1.29 µM) | 1.56 (≈ 5.18 µM) | 0.78 (≈ 2.59 µM) | 1.56 (≈ 5.18 µM) |
| Cn1c([N+](=O)[O-])cnc1/C=C1\Oc2ccc(Cl)cc2C1=O |  |  |  |  |  | 3.12 (≈ 10.2 µM) | 0.78 (≈ 2.55 µM) | 3.12 (≈ 10.2 µM) | 1.56 (≈ 5.1 µM) | 3.12 (≈ 10.2 µM) |
| Cc1cccc2c1O/C(=C\c1c([N+](=O)[O-])ncn1C)C2=O |  |  |  |  |  | > 100 | > 100 | > 100 | > 100 | > 100 |
